Published values collected from several papers.

c1ccc(-c2nc(NCc3nc4ccccc4o3)c3ccccc3n2)nc1
microsomal CLint (metabolic stability; mouse, liver microsomes): 119 µL/min/mg

C#Cc1cccc(Nc2ncnc3cc(OCCOC)c(OCCOC)cc23)c1
Vd/F (male Sprague-Dawley rat, plasma; oral, 12 mg/kg, single dose): 4.3 L/kg

O=C(CCCCCCC(=O)Nc1ccccc1)NO
Cmax (cat, serum; oral, 250 mg/m², single dose): 39 ng/mL

Cc1cc(Cl)c(Cl)cc1NC(=O)c1ccc(N2CCNCC2)nc1
scaled CLint (metabolic stability; CD-1 mouse, liver microsomes; 1 µM, 1 h, pH 7.4): 47 mL/min/kg

CC(=O)Nc1nnc(N2CCN([C@@H](C)c3ccc4c(c3)OCO4)CC2)s1
fraction unbound (monkey, plasma; 1 µM): 0.068

O=C(O)C1CCN(c2nc(-c3ccccn3)nc3ccccc23)C1 (stereo not shown)
microsomal CLint (metabolic stability; mouse, liver microsomes): < 1 µL/min/mg

CNCc1cc(-c2ccccc2F)n(S(=O)(=O)c2cccnc2)c1
Vd/F (Sprague-Dawley rat, plasma; oral, 10 mg/kg): 32.2 L/kg

Oc1c(Br)cc(Cl)c2cccnc12
Vd/F (Sprague-Dawley rat, plasma; subcutaneous, 10 mg/kg): 15.1 L/kg

Cc1ccc(-c2nc3ccccc3o2)cc1NC(=O)c1cc([N+](=O)[O-])c(N2CCNCC2)cc1Cl
scaled CLint (metabolic stability; CD-1 mouse, liver microsomes; 1 µM, 1 h, pH 7.4): 12 mL/min/kg

c1ccc(-c2nc(N3CCc4cccnc4C3)c3ccccc3n2)nc1
microsomal CLint (metabolic stability; mouse, liver microsomes): 520 µL/min/mg
